Results on ten molecules are retold here after PMC3428732 (Analytical chemistry, 2012).

The target in one data set is PKBα kinase (Homo sapiens, UniProt P31749). The experiment in a line: in vitro kinase assay with purified PKBα. The data set is classed as biochemical. An outline of the steps: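 Active purified PKBα (6 nM) with N-terminally fluorescein-labelled peptide substrate (25 μM) at 30 °C. Buffer: 8 mM MOPS pH 7.0, 0.2 mM EDTA, 4 mM MgCl₂, 1 mM ATP. Aliquots were removed over time and stopped by heating at 90 °C for 4 min. Phosphorylation was quantified by CE-LIF. Triplicates used different enzyme aliquots on different days; mean ± SD.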
Chain of PKBα kinase (P31749 whole entry): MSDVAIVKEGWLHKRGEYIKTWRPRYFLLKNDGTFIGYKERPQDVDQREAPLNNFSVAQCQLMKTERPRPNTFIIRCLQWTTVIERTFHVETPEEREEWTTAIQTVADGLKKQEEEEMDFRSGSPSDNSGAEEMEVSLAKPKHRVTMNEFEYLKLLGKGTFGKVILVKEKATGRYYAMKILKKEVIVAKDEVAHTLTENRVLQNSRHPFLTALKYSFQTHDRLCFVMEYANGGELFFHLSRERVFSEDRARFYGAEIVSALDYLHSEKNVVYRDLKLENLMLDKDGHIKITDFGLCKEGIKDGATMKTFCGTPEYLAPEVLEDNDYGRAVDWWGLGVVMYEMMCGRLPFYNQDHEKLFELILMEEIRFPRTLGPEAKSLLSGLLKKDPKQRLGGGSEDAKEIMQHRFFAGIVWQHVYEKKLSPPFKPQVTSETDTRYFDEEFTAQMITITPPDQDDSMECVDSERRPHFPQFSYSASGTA

Data set [1] can be described thus: Peptide degradation in a HeLa cytosolic lysate. The data set is classed as in vitro ADME, human. As to conditions: for half-life at 1 μM: human, HeLa cytosolic lysate. The essentials: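 Fluorescein-labelled peptide (1 μM) incubated at 37 °C with HeLa or LNCaP cytosolic lysate (3 mg mL⁻¹ total protein). Aliquots were quenched with HCl to 100 mM final; the 0 min point was acidified before peptide addition. Products were separated by CE-LIF, and fragments were identified by spiking in 250 nM standards. Initial rates were taken from the 0 and 5 min points, normalised to cytosolic protein (zmol pg⁻¹ s⁻¹). Triplicates used different lysates; mean ± SD.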

Data set [2] deals with PKB activity in single LNCaP cells. The data set is described as follows: Peptide phosphorylation in single LNCaP cells. Type of data set: cell-based, human. As to conditions: LNCaP cells pre-incubated with 500 nM wortmannin (10 min), then loaded with VI-B, 5 min; n = 10.

Square brackets hold non-standard residues; d marks the D form. Peptide text beside a SMILES is read from it. * marks the point of attachment. 6FAM = O=C1OC2(c3ccc(O)cc3Oc3cc(O)ccc32)c2cc(C(=O)*)ccc21; Phe(F5) = N[C@@H](Cc1c(F)c(F)c(F)c(F)c1F)C(=O)O; NMeR = CN[C@@H](CCCNC(=N)N)C(=O)O; NMeF = CN[C@@H](Cc1ccccc1)C(=O)O; βAla = NCCC(=O)O

Broadly, the half-life is the time needed for the level to fall by half in the phase considered. Read a high half-life as slow loss. As for `C[C@H](NC(=O)[C@H](C)NC(=O)[C@H](CCCNC(=N)N)N(C)C(=O)[C@@H]1CCCN1C(=O)[C@H](CCCNC(=N)N)NC(=O)CNC(=O)c1ccc2c(c1)C1(OC2=O)c2ccc(O)cc2Oc2cc(O)ccc21)C(=O)N[C@H](C(=O)N[C@@H](Cc1ccccc1)C(=O)N[C@@H](C)C(=O)N[C@@H](CCC(=O)O)C(=O)NCC(N)=O)[C@@H](C)O` [III-B, 6FAM-GRP-MeArg-AATFAEG] (6FAM-GRP[NMeR]AATFAEG-NH2), on PKBα kinase, the “fold longer t50%P than peptide I” value is recorded as “more than 50 X”. The “6-residue fragment (alanine-threonine bond hydrolysis), % of all peptide present” value in data set [1] (HeLa lysate, within 15 min) is 92%. For the same molecule, the half-life at 1 μM in data set [1] came out at 2 min.
With `C[C@H](NC(=O)[C@H](C)NC(=O)[C@@H](CCCNC(=N)N)NC(=O)[C@@H]1CCCN1C(=O)[C@H](CCCNC(=N)N)NC(=O)CNC(=O)c1ccc2c(c1)C1(OC2=O)c2ccc(O)cc2Oc2cc(O)ccc21)C(=O)N[C@H](C(=O)N[C@@H](Cc1ccccc1)C(=O)N[C@@H](C)C(=O)N[C@@H](CCC(=O)O)C(=O)NCC(N)=O)[C@@H](C)O` [III-D, 6FAM-GRP-DArg-AATFAEG] (6FAM-GRP[dR]AATFAEG-NH2), the half-life at 1 μM in data set [1] amounted to 17 min.
With `C[C@H](NC(=O)[C@H](Cc1ccccc1)NC(=O)[C@@H](NC(=O)CCNC(=O)[C@H](C)NC(=O)[C@H](CCCNC(=N)N)N(C)C(=O)[C@@H]1CCCN1C(=O)[C@H](CCCNC(=N)N)NC(=O)CNC(=O)c1ccc2c(c1)C1(OC2=O)c2ccc(O)cc2Oc2cc(O)ccc21)[C@@H](C)O)C(=O)N[C@@H](CCC(=O)O)C(=O)NCC(N)=O` [IV-A, 6FAM-GRP-MeArg-A-βAla-TFAEG] (6FAM-GRP[NMeR]A[βAla]TFAEG-NH2), in data set [1], the half-life at 1 μM worked out at 14 min.
On the same count and under the same terms, in the case of `C[C@H](NC(=O)[C@H](Cc1ccccc1)NC(=O)[C@@H](NC(=O)[C@@H](C)NC(=O)[C@H](C)NC(=O)[C@H](CCCNC(=N)N)N(C)C(=O)[C@@H]1CCCN1C(=O)[C@H](CCCNC(=N)N)NC(=O)CNC(=O)c1ccc2c(c1)C1(OC2=O)c2ccc(O)cc2Oc2cc(O)ccc21)[C@@H](C)O)C(=O)N[C@@H](CCC(=O)O)C(=O)NCC(N)=O` [IV-B, 6FAM-GRP-MeArg-A-DAla-TFAEG] (6FAM-GRP[NMeR]A[dA]TFAEG-NH2) it was 32 min; in that of `C[C@H](NC(=O)[C@H](Cc1ccccc1)NC(=O)[C@@H](NC(=O)[C@H](CCC(=O)O)NC(=O)[C@H](C)NC(=O)[C@H](CCCNC(=N)N)N(C)C(=O)[C@@H]1CCCN1C(=O)[C@H](CCCNC(=N)N)NC(=O)CNC(=O)c1ccc2c(c1)C1(OC2=O)c2ccc(O)cc2Oc2cc(O)ccc21)[C@@H](C)O)C(=O)N[C@@H](CCC(=O)O)C(=O)NCC(N)=O` [IV-C, 6FAM-GRP-MeArg-A-Glu-TFAEG] (6FAM-GRP[NMeR]AETFAEG-NH2), 37 min.
In the case of `C[C@H](NC(=O)[C@H](Cc1ccccc1)NC(=O)[C@@H](NC(=O)[C@H](Cc1ccccc1)NC(=O)[C@H](C)NC(=O)[C@H](CCCNC(=N)N)N(C)C(=O)[C@@H]1CCCN1C(=O)[C@H](CCCNC(=N)N)NC(=O)CNC(=O)c1ccc2c(c1)C1(OC2=O)c2ccc(O)cc2Oc2cc(O)ccc21)[C@@H](C)O)C(=O)N[C@@H](CCC(=O)O)C(=O)NCC(N)=O` [IV-D, 6FAM-GRP-MeArg-A-FTFAEG] (6FAM-GRP[NMeR]AFTFAEG-NH2), the “fold faster t50%P than peptide III-B” value on PKBα kinase is “over 30 X”. Besides, the half-life at 1 μM in data set [1] was found to be 14 min.
Molecule `C[C@H](NC(=O)[C@H](Cc1ccccc1)NC(=O)[C@@H](NC(=O)[C@H](Cc1ccccc1)N(C)C(=O)[C@H](C)NC(=O)[C@H](CCCNC(=N)N)N(C)C(=O)[C@@H]1CCCN1C(=O)[C@H](CCCNC(=N)N)NC(=O)CNC(=O)c1ccc2c(c1)C1(OC2=O)c2ccc(O)cc2Oc2cc(O)ccc21)[C@@H](C)O)C(=O)N[C@@H](CCC(=O)O)C(=O)NCC(N)=O` [IV-E, 6FAM-GRP-MeArg-A-MePhe-TFAEG] (6FAM-GRP[NMeR]A[NMeF]TFAEG-NH2) returned a half-life at 1 μM in data set [1] of 2 min.
Consider `C[C@H](NC(=O)[C@H](Cc1c(F)c(F)c(F)c(F)c1F)NC(=O)[C@@H](NC(=O)[C@H](Cc1ccccc1)NC(=O)[C@H](C)NC(=O)[C@H](CCCNC(=N)N)N(C)C(=O)[C@@H]1CCCN1C(=O)[C@H](CCCNC(=N)N)NC(=O)CNC(=O)c1ccc2c(c1)C1(OC2=O)c2ccc(O)cc2Oc2cc(O)ccc21)[C@@H](C)O)C(=O)N[C@@H](CCC(=O)O)C(=O)NCC(N)=O` [V-A, 6FAM-GRP-MeArg-AFT-Phe(F5)-AEG] (6FAM-GRP[NMeR]AFT[Phe(F5)]AEG-NH2), for which the half-life at 1 μM in data set [1] amounted to 88 min.
For `C[C@H](NC(=O)[C@H](CCCNC(=N)N)N(C)C(=O)[C@@H]1CCCN1C(=O)[C@H](CCCNC(=N)N)NC(=O)CNC(=O)c1ccc2c(c1)C1(OC2=O)c2ccc(O)cc2Oc2cc(O)ccc21)C(=O)N[C@@H](Cc1ccccc1)C(=O)N[C@H](C(=O)N[C@@H](Cc1ccccc1)C(=O)N[C@H](C)C(=O)N[C@@H](CCC(=O)O)C(=O)NCC(N)=O)[C@@H](C)O` [V-B, 6FAM-GRP-MeArg-AFTF-DAla-EG] (6FAM-GRP[NMeR]AFTF[dA]EG-NH2), in data set [1] (HeLa lysate), the “fold greater t1/2 than peptide IV-D” value is on record as “over 60 X”. In data set [1], this molecule had a half-life at 1 μM of 895 min.
On to `COC[C@H]1OC(=O)c2coc3c2[C@@]1(C)C1=C(C3=O)[C@@H]2CCC(=O)[C@@]2(C)C[C@H]1OC(C)=O` [wortmannin, Wortmannin], for which the “formation of phosphorylated product of VI-B” value in data set [2] is reported as 13% ± 12%.
